ChEMBL document CHEMBL5303300, “EUbOPEN Chemogenomics Library - Multiplex” (2023)
Where “and” joins values, the source holds several entries; their conditions need not be identical. Identical values can stand only once.

System: U2OS
Test: Multiplex assay against U2OS
Type: toxicity, cell-based
Details: human, number of replicates 2
Summary of the method: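 Cells were classed with CellPathfinder machine-learning gating, first as Hoechst high-intensity objects or normal cells, then (normal cells) as healthy, pyknosed or fragmented nuclei, and finally (pyknosed cells) as mitotic or apoptotic. Staining of live cells at seeding used Hoechst33342, BioTracker Green Microtubule Cytoskeleton Dye, MitoTracker Red and Annexin V Alexa Fluor 680, with imaging on a CQ1 microscope at 37°C and 5% CO2 after compound addition. Tubulin, mitochondrial-mass and membrane-permeability phenotypes are per cents of healthy-nucleus cells.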

[1] = 12 h, 1 µM, compound concentration 1 uM
[2] = 12 h, 10 µM, compound concentration 10 uM
[3] = 24 h, 1 µM, compound concentration 1 uM
[4] = 24 h, 10 µM, compound concentration 10 uM
[5] = 48 h, 1 µM, compound concentration 1 uM
[6] = 48 h, 10 µM, compound concentration 10 uM

## COCCN1CCN(CCn2ccc(Nc3ncc4c(n3)-c3c(nn(C)c3-c3ccccc3)C[C@H]4C)n2)CC1
[1]
  Population Apoptotic (%): 40% and 50%
  Population Healthy Nuclei (%): 84% and 72%
  Population Hoechst High Intensity Objects (%): 0%
  Population Membrane Permeable-Phenotype (%): 1% and 5%
  Population Mitochondria Different-Phenotype (%): 0%
  Population Mitotic Cells (%): 59% and 50%
  Population Normal (%): 100%
  Population Pyknosed Nuclei (%): 11% and 7%
  Population Tubulin-Different-Phenotype (%): 82% and 40%
[2]
  Population Apoptotic (%): 46% and 63%
  Population Fragmented Nuclei (%): 8% and 4%
  Population Healthy Nuclei (%): 61% and 79%
  Population Hoechst High Intensity Objects (%): 0%
  Population Membrane Permeable-Phenotype (%): 6% and 7%
  Population Mitochondria Different-Phenotype (%): 6% and 8%
  Population Mitotic Cells (%): 53% and 36%
  Population Normal (%): 100% and 99%
  Population Pyknosed Nuclei (%): 30% and 16%
  Population Tubulin-Different-Phenotype (%): 20% and 35%
[3]
  Population Apoptotic (%): 58% and 83%
  Population Fragmented Nuclei (%): 2% and 10%
  Population Healthy Nuclei (%): 86% and 81%
  Population Hoechst High Intensity Objects (%): 0%
  Population Membrane Permeable-Phenotype (%): 0% and 7%
  Population Mitochondria Different-Phenotype (%): 0% and 1%
  Population Mitotic Cells (%): 41% and 16%
  Population Normal (%): 100%
  Population Pyknosed Nuclei (%): 11% and 8%
  Population Tubulin-Different-Phenotype (%): 83% and 47%
[4]
  Population Apoptotic (%): 86% and 70%
  Population Fragmented Nuclei (%): 12% and 4%
  Population Healthy Nuclei (%): 63% and 78%
  Population Hoechst High Intensity Objects (%): 0%
  Population Membrane Permeable-Phenotype (%): 5% and 4%
  Population Mitochondria Different-Phenotype (%): 5% and 12%
  Population Mitotic Cells (%): 13% and 29%
  Population Normal (%): 100%
  Population Pyknosed Nuclei (%): 23% and 16%
  Population Tubulin-Different-Phenotype (%): 40% and 37%
[5]
  Population Apoptotic (%): 58% and 45%
  Population Fragmented Nuclei (%): 10% and 1%
  Population Healthy Nuclei (%): 68% and 89%
  Population Hoechst High Intensity Objects (%): 0%
  Population Membrane Permeable-Phenotype (%): 9% and 1%
  Population Mitochondria Different-Phenotype (%): 0%
  Population Mitotic Cells (%): 41% and 54%
  Population Normal (%): 100%
  Population Pyknosed Nuclei (%): 21% and 8%
  Population Tubulin-Different-Phenotype (%): 54% and 80%
[6]
  Population Apoptotic (%): 88% and 91%
  Population Fragmented Nuclei (%): 12% and 6%
  Population Healthy Nuclei (%): 70% and 78%
  Population Hoechst High Intensity Objects (%): 0%
  Population Membrane Permeable-Phenotype (%): 10%
  Population Mitochondria Different-Phenotype (%): 2% and 9%
  Population Mitotic Cells (%): 11% and 8%
  Population Normal (%): 100% and 99%
  Population Pyknosed Nuclei (%): 16% and 14%
  Population Tubulin-Different-Phenotype (%): 38% and 34%

## COc1cc(Nc2cnc(C#N)c(O[C@H](C)CN(C)C)n2)ncc1-c1cnn(C)c1
[1]
  Population Apoptotic (%): 100% and 59%
  Population Healthy Nuclei (%): 63% and 83%
  Population Hoechst High Intensity Objects (%): 0%
  Population Mitochondria Different-Phenotype (%): 8% and 2%
  Population Normal (%): 100%
  Population Pyknosed Nuclei (%): 10% and 11%
  Population Tubulin-Different-Phenotype (%): 75% and 63%
[2]
  Population Apoptotic (%): 88% and 56%
  Population Healthy Nuclei (%): 39% and 74%
  Population Hoechst High Intensity Objects (%): 0%
  Population Mitochondria Different-Phenotype (%): 6% and 8%
  Population Normal (%): 100%
  Population Pyknosed Nuclei (%): 21% and 15%
  Population Tubulin-Different-Phenotype (%): 25% and 32%
[3]
  Population Apoptotic (%): 50% and 76%
  Population Healthy Nuclei (%): 67% and 86%
  Population Hoechst High Intensity Objects (%): 0%
  Population Membrane Permeable-Phenotype (%): 0% and 2%
  Population Mitochondria Different-Phenotype (%): 0%
  Population Mitotic Cells (%): 50% and 24%
  Population Normal (%): 100%
  Population Pyknosed Nuclei (%): 10% and 8%
  Population Tubulin-Different-Phenotype (%): 81% and 72%
[4]
  Population Apoptotic (%): 87% and 64%
  Population Fragmented Nuclei (%): 33% and 11%
  Population Healthy Nuclei (%): 37% and 67%
  Population Hoechst High Intensity Objects (%): 6% and 2%
  Population Mitochondria Different-Phenotype (%): 20% and 9%
  Population Mitotic Cells (%): 12% and 35%
  Population Normal (%): 93% and 97%
  Population Pyknosed Nuclei (%): 29% and 20%
  Population Tubulin-Different-Phenotype (%): 60% and 44%
[5]
  Population Apoptotic (%): 66% and 62%
  Population Healthy Nuclei (%): 55% and 83%
  Population Hoechst High Intensity Objects (%): 0%
  Population Membrane Permeable-Phenotype (%): 2%
  Population Mitochondria Different-Phenotype (%): 0%
  Population Mitotic Cells (%): 33% and 37%
  Population Normal (%): 100% and 99%
  Population Pyknosed Nuclei (%): 28% and 12%
  Population Tubulin-Different-Phenotype (%): 94% and 74%
[6]
  Population Apoptotic (%): 100% and 85%
  Population Fragmented Nuclei (%): 31% and 20%
  Population Healthy Nuclei (%): 20% and 46%
  Population Hoechst High Intensity Objects (%): 3% and 0%
  Population Membrane Permeable-Phenotype (%): 16% and 7%
  Population Mitochondria Different-Phenotype (%): 16% and 10%
  Population Mitotic Cells (%): 0% and 14%
  Population Normal (%): 96% and 99%
  Population Pyknosed Nuclei (%): 48% and 33%
  Population Tubulin-Different-Phenotype (%): 50% and 59%

## CCCNc1ccc2ncc(-c3ccncc3)n2n1
[1]
  Population Apoptotic (%): 60% and 74%
  Population Healthy Nuclei (%): 58% and 81%
  Population Hoechst High Intensity Objects (%): 0%
  Population Membrane Permeable-Phenotype (%): 11% and 2%
  Population Mitochondria Different-Phenotype (%): 11% and 0%
  Population Mitotic Cells (%): 40% and 25%
  Population Normal (%): 100%
  Population Pyknosed Nuclei (%): 17% and 14%
  Population Tubulin-Different-Phenotype (%): 76% and 86%
[2]
  Population Apoptotic (%): 81% and 78%
  Population Healthy Nuclei (%): 35% and 57%
  Population Hoechst High Intensity Objects (%): 0% and 1%
  Population Membrane Permeable-Phenotype (%): 6% and 8%
  Population Mitochondria Different-Phenotype (%): 6% and 3%
  Population Mitotic Cells (%): 18% and 22%
  Population Normal (%): 100% and 98%
  Population Pyknosed Nuclei (%): 24% and 33%
  Population Tubulin-Different-Phenotype (%): 68% and 60%
[3]
  Population Apoptotic (%): 66% and 87%
  Population Healthy Nuclei (%): 71% and 89%
  Population Hoechst High Intensity Objects (%): 0%
  Population Membrane Permeable-Phenotype (%): 10% and 3%
  Population Mitochondria Different-Phenotype (%): 3% and 1%
  Population Mitotic Cells (%): 33% and 12%
  Population Normal (%): 100% and 99%
  Population Pyknosed Nuclei (%): 7%
  Population Tubulin-Different-Phenotype (%): 76% and 88%
[4]
  Population Apoptotic (%): 78% and 90%
  Population Healthy Nuclei (%): 26% and 53%
  Population Hoechst High Intensity Objects (%): 0% and 2%
  Population Membrane Permeable-Phenotype (%): 16% and 7%
  Population Mitochondria Different-Phenotype (%): 8% and 7%
  Population Mitotic Cells (%): 21% and 9%
  Population Normal (%): 100% and 97%
  Population Pyknosed Nuclei (%): 31% and 33%
  Population Tubulin-Different-Phenotype (%): 66% and 69%
[5]
  Population Apoptotic (%): 57% and 66%
  Population Healthy Nuclei (%): 71% and 88%
  Population Hoechst High Intensity Objects (%): 0%
  Population Membrane Permeable-Phenotype (%): 6% and 3%
  Population Mitochondria Different-Phenotype (%): 6% and 2%
  Population Mitotic Cells (%): 42% and 33%
  Population Normal (%): 100%
  Population Pyknosed Nuclei (%): 11% and 7%
  Population Tubulin-Different-Phenotype (%): 69% and 86%
[6]
  Population Apoptotic (%): 81% and 78%
  Population Healthy Nuclei (%): 23% and 37%
  Population Hoechst High Intensity Objects (%): 0% and 1%
  Population Mitochondria Different-Phenotype (%): 23% and 8%
  Population Mitotic Cells (%): 18% and 21%
  Population Normal (%): 100% and 98%
  Population Pyknosed Nuclei (%): 29% and 51%
  Population Tubulin-Different-Phenotype (%): 46% and 62%

## C=CC(=O)Nc1ccc2[nH]c(=O)n(C3CCN(Cc4ccc(-c5ccc6c(c5)NC(=O)CO6)cc4)CC3)c2c1 [RL2578]
[1]
  Population Fragmented Nuclei (%): 5% and 4%
  Population Healthy Nuclei (%): 66% and 83%
  Population Hoechst High Intensity Objects (%): 0%
  Population Mitochondria Different-Phenotype (%): 4% and 0%
  Population Normal (%): 100%
  Population Pyknosed Nuclei (%): 27% and 11%
  Population Tubulin-Different-Phenotype (%): 58% and 84%
[2]
  Population Apoptotic (%): 66%
  Population Fragmented Nuclei (%): 18% and 9%
  Population Healthy Nuclei (%): 57% and 80%
  Population Hoechst High Intensity Objects (%): 0%
  Population Membrane Permeable-Phenotype (%): 13% and 7%
  Population Mitochondria Different-Phenotype (%): 13% and 30%
  Population Mitotic Cells (%): 33%
  Population Normal (%): 100%
  Population Pyknosed Nuclei (%): 23% and 9%
  Population Tubulin-Different-Phenotype (%): 31% and 46%
[3]
  Population Apoptotic (%): 85% and 74%
  Population Fragmented Nuclei (%): 8% and 4%
  Population Healthy Nuclei (%): 75% and 86%
  Population Hoechst High Intensity Objects (%): 0%
  Population Membrane Permeable-Phenotype (%): 11% and 1%
  Population Mitochondria Different-Phenotype (%): 8% and 2%
  Population Mitotic Cells (%): 14% and 25%
  Population Normal (%): 100%
  Population Pyknosed Nuclei (%): 15% and 9%
  Population Tubulin-Different-Phenotype (%): 76% and 87%
[4]
  Population Apoptotic (%): 61% and 54%
  Population Fragmented Nuclei (%): 9% and 8%
  Population Healthy Nuclei (%): 54% and 78%
  Population Hoechst High Intensity Objects (%): 1% and 0%
  Population Membrane Permeable-Phenotype (%): 0% and 5%
  Population Mitotic Cells (%): 38% and 45%
  Population Normal (%): 98% and 99%
  Population Pyknosed Nuclei (%): 35% and 12%
  Population Tubulin-Different-Phenotype (%): 39% and 47%
[5]
  Population Apoptotic (%): 83% and 70%
  Population Healthy Nuclei (%): 68% and 90%
  Population Hoechst High Intensity Objects (%): 0%
  Population Membrane Permeable-Phenotype (%): 8% and 0%
  Population Mitochondria Different-Phenotype (%): 4% and 0%
  Population Mitotic Cells (%): 16% and 30%
  Population Normal (%): 100%
  Population Pyknosed Nuclei (%): 16% and 6%
  Population Tubulin-Different-Phenotype (%): 80% and 84%
[6]
  Population Apoptotic (%): 76% and 68%
  Population Fragmented Nuclei (%): 13% and 10%
  Population Healthy Nuclei (%): 53% and 70%
  Population Hoechst High Intensity Objects (%): 0% and 1%
  Population Membrane Permeable-Phenotype (%): 10% and 5%
  Population Mitochondria Different-Phenotype (%): 7% and 18%
  Population Mitotic Cells (%): 23% and 31%
  Population Normal (%): 100% and 98%
  Population Pyknosed Nuclei (%): 32% and 19%
  Population Tubulin-Different-Phenotype (%): 71% and 59%
